In the RNAGym collection of RNA variant scans (doi:10.1002/anie.201605470) one finds self-cleavage data, which are given here for 48 variants.

The chains are these.
B1: Osa-1-4 twister ribozyme (parent)
chain: CCGCCUAACACUGCCAAUGCCGGUCCCAAGCCCGGAUAAAAGUGGAGGGGGCGG

The variants in this series derive from B1. Briefly: self-cleavage, relative activity (ratio to wild type); higher = more cleavage; co-transcriptional. In outline: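 In vitro transcription at 37 °C for 2 h allowed the twister ribozyme to cleave itself as it was made. Its 54-nucleotide Oryza sativa template had been synthesised with 97 % wild-type base and 1 % of each other base at the 48 positions downstream of the cleavage site. A template-switching oligonucleotide was used for reverse transcription, followed by PCR amplification and deep sequencing. Whether reads carried upstream sequence set the cleavage status, and relative activity is the fraction cleaved normalised to wild type.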
For CCGCCUAACACUGCCAAUGCCGGUCCCAAGCCCGGAUAAUAGUGCAGGGGGCGG, the self-cleavage amounted to 0.06.
With CCGCCUAACACUGCCAAUGCCGGUCCCAAGCCCGGAUAAUAGUGAAGGGGGCGG the figure was 0.07; with CCGCCUAACACUGCCAAUGCCGGUCCCAAGCCCGGAUAAUAGUGUAGGGGGCGG, 0.07; with CCGCCUAACACUGCCAAUGCCGGUCCCAAGCCCGGAUAAUAGUGGAGGGGUCGG, 0.1.
CCGCCUAACACUGCCAAUGCCGGUCCCAAGCCCGGAUAAUAGUGGAGGGGACGG: the self-cleavage was determined as 0.18.
With CCGCCUAACACUGCCAAUGCCGGUCCCAAGCCCGGAUAAUAGUGGAGGGGCCGG the figure was 0.06; with CCGCCUAACACUGCCAAUGCCGGUCCCAAGCCCGGAUAAUAGUGGAGUGGGCGG, 0.04; with CCGCCUAACACUGCCAAUGCCGGUCCCAAGCCCGGAUAAUAGUGGAGCGGGCGG, 0.05.
With CCGCCUAACACUGCCAAUGCCGGUCCCAAGCCCGGAUAAUAGUGGAGAGGGCGG, the self-cleavage stood at 0.06.
With CCGCCUAACACUUCCAAUGCCGGUCCCAAGCCCGGAUAAUAGUGGAGGGGGCGG the figure was 0.01.
As for CCGCCUAACACUCCCAAUGCCGGUCCCAAGCCCGGAUAAUAGUGGAGGGGGCGG, the figure is 0.02; as for CCGCCUAACACUACCAAUGCCGGUCCCAAGCCCGGAUAAUAGUGGAGGGGGCGG, 0.06.
With CCGCCUAACACUGCAAAUGCCGGUCCCAAGCCCGGAUAAACGUGGAGGGGGCGG the figure was 0.27; with CCGCCUAACACUGCUAAUGCCGGUCCCAAGCCCGGAUAAACGUGGAGGGGGCGG, 0.36.
As for CCGCCUAACACUGCGAAUGCCGGUCCCAAGCCCGGAUAAACGUGGAGGGGGCGG, the self-cleavage is 0.14.
As for CCGCCUAACACUGCCAAUGCCGGUCCCAAGCCCGGAUAAUAGUGGAGGGGGGGG, the figure is 0.46; as for CCGCCUAACACUGCCAAUGCCGGUCCCAAGCCCGGAUAAUAGUGGAGGGGGUGG, 0.74; as for CCGCCUAACACUGCCAAUGCCGGUCCCAAGCCCGGAUAAUAGUGGAGGGGGAGG, 0.4.
With CCGCCUAACACUGCCAAAGCCGGUCCCAAGCCCGGAUAAUAGUGGAGGGGGCGG the figure was 0.77; with CCGCCUAACACUGCCAAGGCCGGUCCCAAGCCCGGAUAAUAGUGGAGGGGGCGG, 0.64.
As for CCGCCUAACACUGCCAACGCCGGUCCCAAGCCCGGAUAAUAGUGGAGGGGGCGG, the figure is 0.71.
As to CCGCCUAACAGUGCCAAUGCCGGUCCCAAGCCCGGAUAAACGUGGAGGGGGCGG, the self-cleavage worked out at 0.24.
As for CCGCCUAACAAUGCCAAUGCCGGUCCCAAGCCCGGAUAAACGUGGAGGGGGCGG, the figure is 0.71; as for CCGCCUAACAUUGCCAAUGCCGGUCCCAAGCCCGGAUAAACGUGGAGGGGGCGG, 0.81; as for CCGCCUAACACUGCCAAUGCCGGUCCCAAGCCCGGAUAAACGUGGAGGGGGCGG, 0.99.
Take CCGCCUAACACUGCCAAUGCCGGUCCCAAGCCCGGAUAAUAGUGGAGGGGGCGC: the self-cleavage turned out to be 0.19.
Take CCGCCUAACACUGCCAAUGCCGGUCCCAAGCCCGGAUAAUAGUGGAGGGGGCGU: the self-cleavage worked out at 0.47.
As for CCGCCUAACACUGCCAAUGCCGGUCCCAAGCCCGGAUAAUAGUGGAGGGGGCGA, the self-cleavage is 0.25.
With CCGCCUAACACUGCCAAUGCCGGUCCCAAGCCCGGAUAAACGUGGGGGGGGCGG the figure was 0.06.
In the case of CCGCCUAACACUGCCAAUGCCGGUCCCAAGCCCGGAUAAACGUGGCGGGGGCGG, the self-cleavage is 0.05.
In the case of CCGCCUAACACUGCCAAUGCCGGUCCCAAGCCCGGAUAAACGUGGUGGGGGCGG, the self-cleavage is 0.08.
With CCGCCUAGCACUGCCAAUGCCGGUCCCAAGCCCGGAUAAACGUGGAGGGGGCGG the figure was 0.24.
As for CCGCCUACCACUGCCAAUGCCGGUCCCAAGCCCGGAUAAACGUGGAGGGGGCGG, the figure is 0.09.
With CCGCCUAUCACUGCCAAUGCCGGUCCCAAGCCCGGAUAAACGUGGAGGGGGCGG the figure was 0.16; with CCGCCUAACACUGCCAAUGCCGGUCCCAAGCCCGGAUAAUAGUGGAUGGGGCGG, 0.09.
Consider CCGCCUAACACUGCCAAUGCCGGUCCCAAGCCCGGAUAAUAGUGGACGGGGCGG, for which the self-cleavage was 0.06.
With CCGCCUAACACUGCCAAUGCCGGUCCCAAGCCCGGAUAAUAGUGGAAGGGGCGG the figure was 0.09.
With CCGCCUAACACUGCCAAUGCCGGUCCCAAGCCAGGAUAAUAGUGGAGGGGGCGG, the self-cleavage worked out at 0.07.
Consider CCGCCUAACACUGCCAAUGCCGGUCCCAAGCCGGGAUAAUAGUGGAGGGGGCGG, for which the self-cleavage came out at 0.06.
On to CCGCCUAACACUGCCAAUGCCGGUCCCAAGCCUGGAUAAUAGUGGAGGGGGCGG, for which the self-cleavage stood at 0.15.
With CCGCCUAACACUGCCAAUGCCGGUCCCAAGCCCCGAUAAUAGUGGAGGGGGCGG the figure was 0.15.
As for CCGCCUAACACUGCCAAUGCCGGUCCCAAGCCCUGAUAAUAGUGGAGGGGGCGG, the figure is 0.18.
On to CCGCCUAACACUGCCAAUGCCGGUCCCAAGCCCAGAUAAUAGUGGAGGGGGCGG, for which the self-cleavage was found to be 0.23.
With CCGCCUAACACUGCCAAUGCCUGUCCCAAGCCCGGAUAAUAGUGGAGGGGGCGG the figure was 0.21.
With CCGCCUAACACUGCCAAUGCCCGUCCCAAGCCCGGAUAAUAGUGGAGGGGGCGG the figure was 0.06; with CCGCCUAACACUGCCAAUGCCAGUCCCAAGCCCGGAUAAUAGUGGAGGGGGCGG, 0.32; with CCGCCUAACACUGCCAAUGCCGGUCCCAAGCCCGGAUAAUACUGGAGGGGGCGG, 0.11.
With CCGCCUAACACUGCCAAUGCCGGUCCCAAGCCCGGAUAAUAAUGGAGGGGGCGG, the self-cleavage amounted to 0.1.
